Data published in ChEMBL document CHEMBL5154824, “Design and synthesis of multifunctional microtubule targeting agents endowed with dual pro-apoptotic and anti-autophagic efficacy” (Eur J Med Chem, 2022).
pEC50, pIC50: −log10 of the molar value. Active and inactive are the calls of the source. The calls are words filed in the database; no cut-off is given here.

How the values were obtained:
HL-60 [1] = test: Induction of autophagy in human HL-60 cells assessed as increase in LC3-II protein level at 10 uM in presence of chloroquine […] by Immunoblotting analysis; type: functional, cell-based
[2] = Ratio of IC50 for cytotoxicity against human HeLa cells overexpressing tubulin beta3 assessed as inhibition of cell growth measured after 48 hrs to IC50 for cytotoxicity against human HeLa cells assessed as inhibition of cell growth measured after 48 hrs; type: functional
Outline: (§1)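 MTT assay: cells exposed to increasing compound concentrations for 48 h. Lines were A2780 and its P-gp-overexpressing A2780AD counterpart, and HeLa and HeLa β3 (tubulin β3-overexpressing). IC50 is the mean ± SD of three independent experiments. R/S is the IC50 in the resistant line divided by that in the parental line.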

OE33 = test: Cytotoxicity against human OE33 cells assessed as inhibition of cell growth measured after 72 hrs by MTT assay; type: functional, cell-based; conditions: OE33, 72 h
Outline: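 Oesophageal adenocarcinoma lines were exposed to at least 8 increasing concentrations for 72 h. Viability was measured by MTT. IC50 is the mean ± SD of at least three independent experiments.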

KYSE-520 cell line [3] = test: Cytotoxicity against human KYSE520 cells assessed as inhibition of cell growth measured after 72 hrs by alamar blue viability assay; type: functional, cell-based; conditions: KYSE-520, 72 h
Outline: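 KYSE-520 oesophageal cells were exposed to at least 8 increasing concentrations for 48 h or 72 h. Viability was read out to give IC50, as the mean ± SD of at least three independent experiments.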

NIH3T3 = test: Cytotoxicity against mouse NIH3T3 cells assessed as inhibition of cell growth measured after 24 hrs by neutral red uptake assay; type: functional, cell-based; conditions: NIH3T3, 24 h
Outline: (§2)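 Neutral red uptake viability test. NIH3T3 fibroblasts or primary human oral epithelial cells were exposed to compound at 0.1 to 120 μM. EC50 was derived, with SD below 5%.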

HeLa [4] = test: Cytotoxicity against human HeLa cells overexpressing tubulin beta3 assessed as inhibition of cell growth measured after 48 hrs by MTT assay; type: functional, cell-based
Outline: (§3)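 MTT assay. Cells were exposed for 48 h to increasing concentrations of compound. Ovarian A2780 was paired with its P-gp-overexpressing A2780AD counterpart, and HeLa with HeLa β3, which overexpresses the tubulin β3 isotype. IC50 is the mean ± SD of three independent experiments.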

SCC-4 [5] = test: Cytotoxicity against human SCC-4 cells assessed as reduction in cell viability measured after 48 hrs by alamar blue viability assay; type: functional, cell-based; conditions: SCC-4, 48 h
Outline: (§4)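 Oral squamous carcinoma cells were exposed for 48 h to at least 8 increasing concentrations. Viability was read by AlamarBlue. IC50 is the concentration that halves viability, taken as the mean ± SD of at least three independent experiments.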

[6] = target: Nuclear factor NF-kappa-B complex (Homo sapiens) (UniProt Q00653+P19838+Q04206); test: Inhibition of NF-kappaB phosphorylation in human HL-60 cells at 10 uM measured after 2 hrs by Immunoblotting analysis; type: cell-based
Nuclear factor NF-kappa-B complex (Homo sapiens), sequence (P19838 whole entry, looked up): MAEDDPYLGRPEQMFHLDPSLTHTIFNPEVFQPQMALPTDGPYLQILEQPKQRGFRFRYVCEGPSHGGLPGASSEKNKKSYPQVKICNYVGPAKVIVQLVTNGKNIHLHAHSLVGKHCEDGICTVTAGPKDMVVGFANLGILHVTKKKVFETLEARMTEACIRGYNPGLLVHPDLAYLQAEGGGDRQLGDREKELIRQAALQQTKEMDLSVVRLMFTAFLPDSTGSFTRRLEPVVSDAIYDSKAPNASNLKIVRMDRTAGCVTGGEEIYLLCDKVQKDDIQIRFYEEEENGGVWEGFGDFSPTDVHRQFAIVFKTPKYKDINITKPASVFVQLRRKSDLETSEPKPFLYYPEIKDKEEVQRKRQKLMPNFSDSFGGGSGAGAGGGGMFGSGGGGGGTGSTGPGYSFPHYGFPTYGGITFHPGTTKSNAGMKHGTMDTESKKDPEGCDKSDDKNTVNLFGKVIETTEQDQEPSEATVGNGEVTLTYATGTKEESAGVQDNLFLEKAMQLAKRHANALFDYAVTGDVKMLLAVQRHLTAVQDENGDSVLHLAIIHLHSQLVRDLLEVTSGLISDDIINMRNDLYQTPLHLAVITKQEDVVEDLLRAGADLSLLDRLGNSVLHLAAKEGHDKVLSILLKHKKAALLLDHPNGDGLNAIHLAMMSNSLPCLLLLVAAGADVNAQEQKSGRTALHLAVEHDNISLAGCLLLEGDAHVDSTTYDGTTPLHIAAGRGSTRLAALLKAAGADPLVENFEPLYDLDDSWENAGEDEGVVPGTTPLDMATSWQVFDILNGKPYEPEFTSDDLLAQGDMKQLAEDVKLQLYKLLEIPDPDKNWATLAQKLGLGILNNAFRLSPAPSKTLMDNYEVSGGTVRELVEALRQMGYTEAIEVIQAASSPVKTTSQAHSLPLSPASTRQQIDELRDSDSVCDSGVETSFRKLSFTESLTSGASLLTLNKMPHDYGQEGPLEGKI
Nuclear factor NF-kappa-B complex (Homo sapiens), sequence (Q00653 whole entry, looked up): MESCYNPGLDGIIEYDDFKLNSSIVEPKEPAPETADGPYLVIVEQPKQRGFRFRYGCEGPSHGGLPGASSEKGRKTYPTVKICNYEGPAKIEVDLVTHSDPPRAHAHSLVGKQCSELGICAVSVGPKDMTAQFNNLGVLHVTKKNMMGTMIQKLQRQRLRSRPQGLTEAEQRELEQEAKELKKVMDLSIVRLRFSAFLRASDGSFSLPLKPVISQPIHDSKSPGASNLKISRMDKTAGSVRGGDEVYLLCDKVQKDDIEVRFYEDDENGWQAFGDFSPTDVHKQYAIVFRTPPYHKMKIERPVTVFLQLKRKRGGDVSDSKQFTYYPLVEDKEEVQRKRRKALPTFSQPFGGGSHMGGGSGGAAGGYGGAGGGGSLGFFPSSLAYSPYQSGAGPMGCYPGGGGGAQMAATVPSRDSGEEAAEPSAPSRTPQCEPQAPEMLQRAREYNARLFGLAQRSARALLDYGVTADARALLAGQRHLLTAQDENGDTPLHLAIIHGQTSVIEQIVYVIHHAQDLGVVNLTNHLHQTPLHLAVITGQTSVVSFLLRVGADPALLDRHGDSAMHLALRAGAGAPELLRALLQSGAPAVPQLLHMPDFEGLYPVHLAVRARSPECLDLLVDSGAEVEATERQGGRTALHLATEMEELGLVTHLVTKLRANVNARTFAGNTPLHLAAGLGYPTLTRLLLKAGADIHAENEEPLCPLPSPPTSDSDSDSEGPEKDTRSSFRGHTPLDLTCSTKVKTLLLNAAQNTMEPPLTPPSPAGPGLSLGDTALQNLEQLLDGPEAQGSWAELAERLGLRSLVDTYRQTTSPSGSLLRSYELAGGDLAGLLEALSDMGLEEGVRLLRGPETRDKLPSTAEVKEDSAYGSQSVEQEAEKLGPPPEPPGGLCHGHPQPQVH
Nuclear factor NF-kappa-B complex (Homo sapiens), sequence (Q04206 whole entry, looked up): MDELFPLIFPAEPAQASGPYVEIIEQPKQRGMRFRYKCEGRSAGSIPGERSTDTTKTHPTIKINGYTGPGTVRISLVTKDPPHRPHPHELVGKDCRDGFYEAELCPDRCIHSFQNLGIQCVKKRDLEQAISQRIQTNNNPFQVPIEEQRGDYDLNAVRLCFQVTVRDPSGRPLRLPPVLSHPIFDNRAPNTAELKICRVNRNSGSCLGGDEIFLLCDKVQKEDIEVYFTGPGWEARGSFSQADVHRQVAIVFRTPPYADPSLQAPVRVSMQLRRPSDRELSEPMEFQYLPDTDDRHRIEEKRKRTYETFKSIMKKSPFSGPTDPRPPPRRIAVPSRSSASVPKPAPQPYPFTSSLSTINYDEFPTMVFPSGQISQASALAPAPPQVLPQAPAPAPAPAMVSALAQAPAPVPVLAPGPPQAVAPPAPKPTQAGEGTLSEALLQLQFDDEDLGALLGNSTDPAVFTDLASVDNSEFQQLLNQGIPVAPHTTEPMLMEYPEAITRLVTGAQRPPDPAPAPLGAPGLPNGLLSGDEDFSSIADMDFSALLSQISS
Outline: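 HL-60 cells were treated at 10 μM or with DMSO vehicle for 2 h. Phospho-NF-κB and phospho-Erk1/2 were immunoblotted and quantified by densitometry relative to β-tubulin. Data are mean ± SD (n = 2), analysed by one-way ANOVA.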

[7] = Cytotoxicity against human Primary oral epithelial cells assessed as inhibition of cell growth measured after 24 hrs by neutral red uptake assay; type: toxicity, cell-based; outline: as §2
[8] = Ratio of IC50 for cytotoxicity against human […] assessed as inhibition of cell growth measured after 48 hrs to IC50 for cytotoxicity against human A2780 cells assessed as inhibition of cell growth measured after 48 hrs; type: functional; outline: as §1
[9] = Induction of Pro-apoptosis in human HL-60 cells assessed as increase in apoptotic cells at 10 uM after 48 hrs by Annexin-V/PI-staining based flow cytometry; type: functional
SCC-4 [10] = test: Induction of apoptosis in human SCC-4 cells assessed as increase in apoptotic cells at 0.5 uM after 48 hrs by Annexin V-FITC/PI staining based flow cytometry method; type: functional, cell-based
Outline: (§5)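 SCC4 cells were treated at 0.5 or 2 μM for 48 h, then stained with Annexin V/PI and analysed by flow cytometry. Data are mean ± SEM of three independent experiments, with an unpaired one-tailed t-test versus vehicle.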

KYSE-520 cell line [11] = test: Induction of apoptosis in human KYSE520 cells assessed as increase in apoptotic cells at 3 to 10 uM after 72 hrs by Annexin V-FITC/PI staining based flow cytometry method; type: functional, cell-based; conditions: dose 3-10 µM
Outline: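 KYSE-520 cells were treated at 3 and 10 μM for 72 h, then analysed by flow cytometry after Annexin V/PI dual staining.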

Tubulin (Homo sapiens) = Tubulin (Homo sapiens) (UniProt P68371+Q9H4B7+P0DPH7+P68366+Q13509+Q71U36+P04350+Q3ZCM7+P07437+P68363+Q9BQE3+Q6PEY2+Q13885+Q9BVA1+Q9BUF5); test: Binding affinity to microtubule polymerization (unknown origin) assessed as formation of microtubule at 27.5 uM measured for 2 hrs by plate reader method; type: protein-complex assay
Outline: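 25 μM tubulin in GAB buffer with compound at 27.5 μM or DMSO vehicle; podophyllotoxin 27.5 μM as destabiliser control. Polymerisation started by raising temperature from 4 to 37 °C at time 0; microtubule formation followed as absorbance increase over time.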

HL-60 [12] = test: Induction of autophagy in human HL-60 cells assessed as increase in p62 protein level at 10 uM […] by Immunoblotting analysis; type: functional, cell-based
Emu-TCL1 = test: Induction of apoptosis in mouse Emu-TCL1 cells model of CLL assessed as mitochondrial membrane depolarization at 10 uM after 48 hrs by TMRM dye based flow cytometric analysis; type: functional, cell-based
Outline: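 Splenocytes from Eμ-TCL1 leukaemic mice were treated with 10 μM or DMSO vehicle for 48 h, then TMRM-loaded. Flow cytometry gave the percentage of TMRM-low cells as mean ± SD (n = 3).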

SCC-4 [13] = test: Induction of apoptosis in human SCC-4 cells assessed as increase in apoptotic cells at 2 uM after 48 hrs by Annexin V-FITC/PI staining based flow cytometry method; type: functional, cell-based; outline: as §5
HeLa [14] = test: Cytotoxicity against human HeLa cells assessed as inhibition of cell growth measured after 48 hrs by MTT assay; type: functional, cell-based; outline: as §3
Ca9-22 = test: Cytotoxicity against human Ca9-22 cells assessed as reduction in cell viability measured after 48 hrs by alamar blue viability assay; type: functional, cell-based; conditions: Ca9-22, 48 h; outline: as §4
HL-60 [15] = test: Induction of autophagy in human HL-60 cells assessed as increase in LC3-II protein level at 10 uM measured up to 1 hr by Immunoblotting analysis; type: functional, cell-based
A549 = test: Cytotoxicity against human A549 cells assessed as inhibition of cell growth measured after 48 hrs by MTT assay; type: functional, cell-based; conditions: A549, 48 h
[16] = Cytotoxicity against human TR146 cells assessed as reduction in cell viability measured after 48 hrs by alamar blue viability assay; type: functional, cell-based; conditions: TR146, 48 h; outline: as §4
SCC-4 [17] = test: Induction of autophagy in human SCC-4 cells assessed as increase in LC3-II to LC3-I ratio at 10 uM in absence of EBSS measured after 3 hrs by Western blot analysis; type: functional, cell-based
Outline: (§6)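 SCC4 cells were pre-incubated with or without EBSS for 30 min, then given 10 μM compound, with 10 μM chloroquine as reference, for 3 h. LC3-I/II was assessed by Western blot with GAPDH loading control. The LC3-II/LC3-I ratio came from densitometry, as mean ± SEM of four experiments, with an unpaired one-tailed t-test.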

SCC-4 [18] = test: Induction of autophagy in human SCC-4 cells assessed as increase in LC3-II to LC3-I ratio at 10 uM incubated for 30 mins in presence of EBSS followed by compound addition and measured after 3 hrs by Western blot analysis; type: functional, cell-based; outline: as §6
A2780 [19] = test: Cytotoxicity against human A2780 cells assessed as inhibition of cell growth measured after 48 hrs by MTT assay; type: functional, cell-based; conditions: A2780, 48 h; outline: as §3
A2780 [20] = test: Cytotoxicity against human A2780AD cells assessed as inhibition of cell growth measured after 48 hrs by MTT assay; type: functional, cell-based; conditions: A2780, 48 h; outline: as §3
[21] = Induction of Pro-apoptosis in human HL-60 cells assessed as increase in apoptotic cells at 10 uM after 24 hrs by TMRM dye based flow cytometric analysis; type: functional
[22] = Induction of Pro-apoptosis in human HL-60 cells assessed as increase in apoptotic cells at 25 uM after 24 hrs by TMRM dye based flow cytometric analysis; type: functional

For `CCN(CC)CCCC(C)NC(=O)OC1=C(c2cccc3ncccc23)Oc2cc3ccccc3cc2-n2cccc21` (racemic), the Activity (HL-60 [1]) was “Active”, the “Ratio IC50” value [2] was 0.72 and the pIC50 (OE33) was 5.86. It also gave a pIC50 (KYSE-520 cell line [3]) of 4.38, a pEC50 (NIH3T3) of 5.22 and a pIC50 (HeLa [4]) of 6.18. For the same compound, the pIC50 (SCC-4 [5]) was 6.04, the inhibition [6] was “Active” and the EC50 at 24 h [7] was 45000 nM. The “Ratio IC50” value [8] was 1.18, the Activity [9] was “>=70%” and the Activity (SCC-4 [10]) was “Active”. For the same compound, the Activity (KYSE-520 cell line [11]) was “Active”, the Activity (Tubulin (Homo sapiens)) was “Active” and the Activity (HL-60 [12]) was “Active”. The Activity (Emu-TCL1) was “Active”, the Activity (SCC-4 [13]) was “Active” and the pIC50 (HeLa [14]) was 6.04. For the same compound, the pIC50 (Ca9-22) was 5.70, the Activity (HL-60 [15]) was “Active” and the pIC50 (A549) was 5.86. For the same compound, the pIC50 [16] was 5.82, the Activity (SCC-4 [17]) was “Active” and the Activity (SCC-4 [18]) was “Active”. It also gave a pIC50 (A2780 [19]) of 5.99 and a pIC50 (A2780 [20]) of 5.92.
For `COc1cc([C@@H]2c3cc4c(cc3[C@H](O)[C@H]3COC(=O)[C@H]23)OCO4)cc(OC)c1OC` [PODOFILOX], the “Ratio IC50” value [2] was 0.82, the pIC50 (HeLa [4]) was 7.85 and the “Ratio IC50” value [8] was 1.33. For the same compound, the Activity (Tubulin (Homo sapiens)) was “Active”, the pIC50 (HeLa [14]) was 7.77 and the pIC50 (A549) was 7.92. It also gave a pIC50 (A2780 [19]) of 7.82 and a pIC50 (A2780 [20]) of 7.70.
In the case of `CC(=O)OC1=C(c2cccc3ccccc23)Oc2ccc(C)cc2-n2cccc21`, the pEC50 (NIH3T3) was 6.52, the Activity [21] was less than 30% and the Activity [22] was “>=50%”.
In the case of `O=C(OC1=C(c2cccc3ncccc23)Oc2cc3ccccc3cc2-n2cccc21)c1cccnc1`, the Activity (HL-60 [1]) was “Active”, the pEC50 (NIH3T3) was 5.22 and the Activity [9] was “>=70%”. For the same compound, the Activity (HL-60 [12]) was “Active”, the Activity (Emu-TCL1) was “Active” and the Activity (HL-60 [15]) was “Active”.
For `CCN(CC)CCCC(C)Nc1ccnc2cc(Cl)ccc12` (stereo unspecified), the Activity (SCC-4 [17]) was “Active” and the Activity (SCC-4 [18]) was “Active”.
For `CC(=O)OC1=C(c2cccc3ccccc23)Oc2cc3ccccc3cc2-n2cccc21`, the Activity (HL-60 [1]) was “Active”, the inhibition [6] was “Active” and the Activity [21] was “>=50%”. The Activity [9] was “>=70%”, the Activity (HL-60 [12]) was “Active” and the Activity (Emu-TCL1) was “Active”. The Activity (HL-60 [15]) was “Active”.
In the case of `CC(=O)OC1=C(c2cccc3ccccc23)Oc2cc3c(cc2-n2cccc21)OCO3`, the pEC50 (NIH3T3) was 6.82, the Activity [21] was “>=50%” and the Activity [22] was “>=50%”.
In the case of `CC(=O)OC1=C(c2cccc3cccnc23)Oc2cc3ccccc3cc2-n2cccc21`, the pIC50 (SCC-4 [5]) was 6.89, the Activity [9] was “>=70%” and the Activity (SCC-4 [10]) was “Active”. The Activity (SCC-4 [13]) was “Active”, the Activity (SCC-4 [17]) was “Active” and the Activity (SCC-4 [18]) was “Active”.
